We go through 16 compounds from ChEMBL document CHEMBL4325897, “Discovery, synthesis of novel fusidic acid derivatives possessed amino-terminal groups at the 3-hydroxyl position with anticancer activity” (Eur J Med Chem, 2019).

The subject of series [1] is U-87 MG. As to the kind of experiment: Cytotoxicity against human U87 cells assessed as cell viability at 5 uM after 72 hrs by MTT assay relative to control. Type of series: functional, U-87MG ATCC. The conditions noted are these: read-out: Activity. In outline:
(§1)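 Cells grown in DMEM with 10% heat-inactivated FCS and penicillin/streptomycin at 37 °C, 5% CO2, and used in log phase. Seeded in 96-well plates and exposed to compounds at 5 μM and 1.5 μM for 72 h. MTT added, formazan dissolved in DMSO, OD read at 570 nm, and survival rate calculated. Average of at least three independent experiments.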

A short description of series [2]: Cytotoxicity against human KBV cells assessed as cell viability at 1.5 uM after 72 hrs by MTT assay relative to control. Type of series: functional. The conditions noted are these: read-out: Activity. The method in brief: as §1
A general note: Tetrazolium assays rely on reduction of a dye to a coloured formazan, in cell work by metabolically active cells.

The nature of series [3]: Cytotoxicity against human KBV cells assessed as cell viability at 5 uM after 72 hrs by MTT assay relative to control. It counts as functional. Particulars: read-out: Activity. The method in brief: as §1
Series [4] concerns HeLa. Nature of the series: Cytotoxicity against human HeLa cells assessed as cell viability at 1.5 uM after 72 hrs by MTT assay relative to control. It counts as functional. The conditions noted are these: read-out: Activity. The method in brief: as §1
The test system of series [5] is HeLa. As to the kind of experiment: Cytotoxicity against human HeLa cells assessed as cell viability at 5 uM after 72 hrs by MTT assay relative to control. It counts as functional. Particulars: read-out: Activity. The method in brief:
as §1

Series [6] relates to MKN-45. Nature of the series: Cytotoxicity against human MKN45 cells assessed as cell viability at 5 uM after 72 hrs by MTT assay relative to control. Type of series: functional. The conditions noted are these: MKN-45, 72 h, read-out: Activity. In outline: as §1
Series [7] concerns U-87 MG. Nature of the series: Cytotoxicity against human U87 cells assessed as cell viability at 1.5 uM after 72 hrs by MTT assay relative to control. Type of series: functional, U-87MG ATCC. The conditions noted are these: read-out: Activity. In outline:
as §1

Series [8] has as its system MKN-45. Nature of the series: Cytotoxicity against human MKN45 cells assessed as cell viability at 1.5 uM after 72 hrs by MTT assay relative to control. Type of series: functional. The conditions noted are these: MKN-45, 72 h, read-out: Activity. In outline: as §1
The next series deals with Staphylococcus aureus. As to the kind of experiment: Antibacterial activity against Staphylococcus aureus. Type of series: functional.
Series [9] in a line: Cytotoxicity against HEK293 cells assessed as reduction in cell viability after 72 hrs by MTT assay. Type of series: cell-based. The conditions noted are these: human.

≈ marks a conversion by molar mass, not a printed value.

As for `CC(=O)O[C@H]1C[C@@]2(C)[C@@H](C[C@@H](O)[C@H]3[C@@]4(C)CC[C@@H](OC(=O)c5ccccc5C(=O)N5CCOCC5)[C@@H](C)[C@@H]4CC[C@@]32C)/C1=C(\CCC=C(C)C)C(=O)OCc1ccccc1`, the viability at 5 µM with U-87 MG [1] is 77%; in [3], 66%; in the series on HeLa [5], 60%; in the series with MKN-45 [6], 92%. In addition, the viability at 1.5 µM in [2] was determined as 81%; in the series with HeLa [4], 76%; with U-87 MG [7], 86%; with MKN-45 [8] it was 104%.

On to `CC(=O)O[C@H]1C[C@@]2(C)[C@@H](C[C@@H](O)[C@H]3[C@@]4(C)CC[C@@H](OC(=O)c5ccccc5C(=O)n5ccnc5)[C@@H](C)[C@@H]4CC[C@@]32C)/C1=C(\CCC=C(C)C)C(=O)OCc1ccccc1`, for which the viability at 5 µM in the series with U-87 MG [1] is 77%; in series [3] it was 69%; in the series with HeLa [5], 63%; with MKN-45 [6], 92%. The viability at 1.5 µM in [2] amounted to 81%; in the series on HeLa [4], 84%; in the series on U-87 MG [7] it was 85%; with MKN-45 [8] it was 103%.

Regarding `CC(=O)O[C@H]1C[C@@]2(C)[C@@H](C[C@@H](O)[C@H]3[C@@]4(C)CC[C@@H](OC(=O)C(N)CC(C)C)[C@@H](C)[C@@H]4CC[C@@]32C)/C1=C(\CCC=C(C)C)C(=O)OCc1ccccc1` (stereo not given in full), the viability at 5 µM with U-87 MG [1] was determined as 111%; in series [3] it was 83%; in the series with HeLa [5] it was 22%; with MKN-45 [6] it was 92%. Also, the viability at 1.5 µM in series [2] is 96%; in the series with HeLa [4] it was 99%; with U-87 MG [7], 106%; with MKN-45 [8], 95%.

With `CC(=O)O[C@H]1C[C@@]2(C)[C@@H](C[C@@H](O)[C@H]3[C@@]4(C)CC[C@@H](OC(=O)[C@@H](N)CCCCN)[C@@H](C)[C@@H]4CC[C@@]32C)/C1=C(\CCC=C(C)C)C(=O)OCc1ccccc1`, the viability at 5 µM with U-87 MG [1] turned out to be 9%; in [3], 18%; with HeLa [5], 8%; with MKN-45 [6], 8%. The viability at 1.5 µM in series [2] is 99%; in the series on HeLa [4], 101%; with U-87 MG [7], 105%; with MKN-45 [8] it was 91%.

For the compound `CC(=O)O[C@H]1C[C@@]2(C)[C@@H](C[C@@H](O)[C@H]3[C@@]4(C)CC[C@@H](OC(=O)CCC(=O)O)[C@@H](C)[C@@H]4CC[C@@]32C)/C1=C(\CCC=C(C)C)C(=O)OCc1ccccc1`, the viability at 5 µM in the series on U-87 MG [1] was 84%; in series [3], 66%; in the series with HeLa [5] it was 69%; with MKN-45 [6], 76%. Also, the viability at 1.5 µM in series [2] was 72%; in the series with HeLa [4], 83%; with U-87 MG [7], 86%; in the series on MKN-45 [8] it was 74%.

`CC(=O)O[C@H]1C[C@@]2(C)[C@@H](C[C@@H](O)[C@H]3[C@@]4(C)CC[C@@H](OC(=O)CCC(=O)N5CCOCC5)[C@@H](C)[C@@H]4CC[C@@]32C)/C1=C(\CCC=C(C)C)C(=O)OCc1ccccc1`: the viability at 5 µM in the series with U-87 MG [1] amounted to 93%; in [3], 66%; in the series with HeLa [5], 64%; in the series with MKN-45 [6], 78%. Moreover, the viability at 1.5 µM in series [2] turned out to be 78%; with HeLa [4], 76%; in the series with U-87 MG [7], 91%; in the series with MKN-45 [8] it was 82%.

Take `CC(=O)O[C@H]1C[C@@]2(C)[C@@H](C[C@@H](O)[C@H]3[C@@]4(C)CC[C@@H](OC(=O)CCCCCCCN)[C@@H](C)[C@@H]4CC[C@@]32C)/C1=C(\CCC=C(C)C)C(=O)OCc1ccccc1`: the viability at 5 µM in the series on U-87 MG [1] was 10%; in series [3], 11%; in the series with HeLa [5] it was 19%; in the series with MKN-45 [6], 4%. In addition, the viability at 1.5 µM amounted to 83% in series [2], 99% in the series on HeLa [4], 116% in the series on U-87 MG [7] and 16% with MKN-45 [8].

For `CC(=O)O[C@H]1C[C@@]2(C)[C@@H](C[C@@H](O)[C@H]3[C@@]4(C)CC[C@@H](OC(=O)CCC(=O)N5CCN(C)CC5)[C@@H](C)[C@@H]4CC[C@@]32C)/C1=C(\CCC=C(C)C)C(=O)OCc1ccccc1`, the viability at 5 µM in the series with U-87 MG [1] stood at 88%; in series [3] it was 71%; in the series on HeLa [5], 47%; in the series on MKN-45 [6] it was 75%. The viability at 1.5 µM in [2] turned out to be 82%; with HeLa [4], 70%; in the series on U-87 MG [7], 87%; in the series on MKN-45 [8] it was 81%.

Take `CC(=O)O[C@H]1C[C@@]2(C)[C@@H](C[C@@H](O)[C@H]3[C@@]4(C)CC[C@@H](OC(=O)CCCCCCCCCCN)[C@@H](C)[C@@H]4CC[C@@]32C)/C1=C(\CCC=C(C)C)C(=O)OCc1ccccc1`: the viability at 5 µM was found to be 10% in the series on U-87 MG [1], 9% in [3], 19% in the series on HeLa [5] and 5% with MKN-45 [6]. The viability at 1.5 µM in series [2] was determined as 93%; in the series with HeLa [4], 100%; in the series with U-87 MG [7] it was 49%; in the series with MKN-45 [8], 96%.

For the compound `CC(=O)O[C@H]1C[C@@]2(C)[C@@H](C[C@@H](O)[C@H]3[C@@]4(C)CC[C@@H](OC(=O)c5ccccc5C(=O)O)[C@@H](C)[C@@H]4CC[C@@]32C)/C1=C(\CCC=C(C)C)C(=O)OCc1ccccc1`, the viability at 5 µM in the series with U-87 MG [1] is 85%; in series [3] it was 81%; in the series with HeLa [5], 68%; in the series on MKN-45 [6], 76%. For the same compound, the viability at 1.5 µM stood at 78% in series [2], 89% in the series on HeLa [4], 81% in the series on U-87 MG [7] and 78% in the series with MKN-45 [8]. Besides, the minimal inhibitory concentration (MIC) (in general, the least concentration at which growth counts as inhibited) against Staphylococcus aureus stood at 32 µg/mL (≈ 42.4 µM). Also, in series [9], the CC50 (in general, the concentration at which the toxic effect on the cells reaches its halfway point) at 72 h worked out at 20.6 µg/mL (≈ 27.3 µM).

Consider `CC(=O)O[C@H]1C[C@@]2(C)[C@@H](C[C@@H](O)[C@H]3[C@@]4(C)CC[C@@H](OC(=O)C(C)N)[C@@H](C)[C@@H]4CC[C@@]32C)/C1=C(\CCC=C(C)C)C(=O)OCc1ccccc1` (stereo not given in full), for which the viability at 5 µM with U-87 MG [1] turned out to be 33%; in series [3] it was 15%; in the series with HeLa [5] it was 23%; with MKN-45 [6] it was 91%. The viability at 1.5 µM in series [2] amounted to 95%; with HeLa [4], 102%; with U-87 MG [7], 95%; in the series on MKN-45 [8], 96%.

In the case of `CC(=O)O[C@H]1C[C@@]2(C)[C@@H](C[C@@H](O)[C@H]3[C@@]4(C)CC[C@@H](OC(=O)CCC(=O)n5cccn5)[C@@H](C)[C@@H]4CC[C@@]32C)/C1=C(\CCC=C(C)C)C(=O)OCc1ccccc1`, the viability at 5 µM turned out to be 83% with U-87 MG [1], 80% in series [3], 71% in the series on HeLa [5] and 83% in the series with MKN-45 [6]. Besides, the viability at 1.5 µM in [2] amounted to 77%; in the series on HeLa [4], 75%; in the series with U-87 MG [7], 87%; with MKN-45 [8], 88%.

Consider `CC(=O)O[C@H]1C[C@@]2(C)[C@@H](C[C@@H](O)[C@H]3[C@@]4(C)CC[C@@H](OC(=O)CCCN)[C@@H](C)[C@@H]4CC[C@@]32C)/C1=C(\CCC=C(C)C)C(=O)OCc1ccccc1`, for which the viability at 5 µM with U-87 MG [1] was 9%; in series [3], 13%; in the series with HeLa [5], 23%; in the series on MKN-45 [6], 6%. In addition, the viability at 1.5 µM in series [2] is 98%; with HeLa [4], 101%; in the series with U-87 MG [7], 10%; in the series on MKN-45 [8], 90%.

`CC(=O)O[C@H]1C[C@@]2(C)[C@@H](C[C@@H](O)[C@H]3[C@@]4(C)CC[C@@H](OC(=O)c5nccnc5C(=O)O)[C@@H](C)[C@@H]4CC[C@@]32C)/C1=C(\CCC=C(C)C)C(=O)OCc1ccccc1`: the viability at 5 µM in the series with U-87 MG [1] came to 90%; in series [3], 108%; with HeLa [5], 69%; with MKN-45 [6], 87%. The viability at 1.5 µM in series [2] was determined as 86%; in the series with HeLa [4], 76%; with U-87 MG [7], 88%; with MKN-45 [8], 95%.

Consider `CC(=O)O[C@H]1C[C@@]2(C)[C@@H](C[C@@H](O)[C@H]3[C@@]4(C)CC[C@@H](OC(=O)c5ccccc5C(=O)n5cccn5)[C@@H](C)[C@@H]4CC[C@@]32C)/C1=C(\CCC=C(C)C)C(=O)OCc1ccccc1`, for which the viability at 5 µM is 87% in the series on U-87 MG [1], 79% in series [3], 82% in the series with HeLa [5] and 96% in the series with MKN-45 [6]. Further, the viability at 1.5 µM in series [2] turned out to be 85%; in the series on HeLa [4] it was 90%; in the series on U-87 MG [7], 90%; in the series with MKN-45 [8] it was 101%.

As for `CC(=O)O[C@H]1C[C@@]2(C)[C@@H](C[C@@H](O)[C@H]3[C@@]4(C)CC[C@@H](OC(=O)c5ccccc5C(=O)N5CCN(C)CC5)[C@@H](C)[C@@H]4CC[C@@]32C)/C1=C(\CCC=C(C)C)C(=O)OCc1ccccc1`, the viability at 5 µM in the series with U-87 MG [1] came to 77%; in series [3], 75%; in the series with HeLa [5] it was 73%; in the series on MKN-45 [6], 99%. The viability at 1.5 µM in series [2] is 89%; with HeLa [4] it was 83%; with U-87 MG [7], 86%; in the series on MKN-45 [8], 104%.
